The list is not random: actives were taken first. Their share in the collection is about 2.3%.
ATG4B inhibitor = ATG4B protease inhibitors, primary screen, biochemical, fluorescence, uHTS; AID 504462, 2011; actives 0.51% (n = 340,000); Cysteine protease ATG4B (Homo sapiens), Q9Y4P1; inhibition, % at 8.33 µM; ATG4B cleavage of LC3-PLA2, NBD-HPC fluorescence, 1 h; in the data active = inhibition above about 40%
Target sequence (Q9Y4P1 whole entry, looked up): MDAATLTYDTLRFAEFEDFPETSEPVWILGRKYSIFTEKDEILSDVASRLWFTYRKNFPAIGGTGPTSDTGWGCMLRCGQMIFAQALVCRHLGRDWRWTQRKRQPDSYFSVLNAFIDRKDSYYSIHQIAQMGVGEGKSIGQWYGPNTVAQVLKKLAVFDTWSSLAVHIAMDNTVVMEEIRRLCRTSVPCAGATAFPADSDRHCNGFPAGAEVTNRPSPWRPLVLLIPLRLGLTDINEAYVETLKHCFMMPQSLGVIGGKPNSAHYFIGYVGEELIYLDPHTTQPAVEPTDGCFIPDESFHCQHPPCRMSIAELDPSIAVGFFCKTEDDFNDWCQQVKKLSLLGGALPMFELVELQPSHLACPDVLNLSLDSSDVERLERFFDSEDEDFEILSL
MPTP block = mitochondrial permeability transition pore inhibitors, primary screen, biochemical, isolated mouse mitochondria, absorbance; Ca2+ swelling absorbance, 30 min; inhibition, % at 10 µM; actives 1.4% (n = 360,000); AID 602449, 2012;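 active = inhibition of 50% or more, scaled per plate between neutral and stimulator controls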;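 note: 0% = DMSO wells given calcium and 100% = 1 mM EGTA wells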
MT1-MMP act inh = blockers of MT1-MMP proenzyme processing, primary screen, HT1080 RFP-PRO-GFP cells, GFP/RFP fluorescence; AID 651647, 2012; actives 0.061% (n = 360,000); GFP/RFP ratio change, % at 20 µM; GFP/RFP ratio fluorescence, overnight; percent of plate control window, DMSO zero; Matrix metalloproteinase-14 (Homo sapiens), P50281;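 active = GFP/RFP ratio change of at least 30% with cell ATP level not reduced by more than half and red fluorescence within 50% of control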
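Assay system: HT1080 RFP-PRO-GFP cells | Dosing: 20 µM single dose, 1% DMSO | Incubation: Cells overnight before dosing, compound overnight, 37 °C, 5% CO2 | Evaluation: GFP/RFP fluorescence ratio | Control set: DMSO-only wells and HT1080 RFP-L50D-GFP cell wells as references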
SKN-1 inh = suppressors of acrylamide-induced Pgst-4::GFP reporter in worms, primary screen, SKN-1 inhibitor project, whole organism, uHTS, GFP/RFP fluorescence ratio, strain VP596. C. elegans VP596 Pgst-4::GFP/RFP ratio, 24 h. inhibition, % at 21.8 µM. actives 0.49% (n = 360,000). AID 624304, 2012;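 active = interference check ratio from 0.5 to 1.5 plus GFP to RFP signal ratio inhibition reaching or exceeding a fixed threshold, cut at about 30% in these data, passing the limit was not always enough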
Rh123 counter = fluorescence retest of MPTP screen hits in isolated mitochondria, single concentration; inhibition, % at 10 µM; membrane potential, Rhodamine 123 fluorescence; actives 78% (n = 5,000); shares compounds with MPTP block; AID 624504, 2012; in the data active = inhibition above about 22%;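 note: 0% = DMSO vehicle and 100% = positive control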
MPTP abs DR = mitochondrial permeability transition pore inhibitors, dose response, biochemical, absorbance, uHTS hits; shares compounds with MPTP block; isolated mitochondria swelling; IC50, µM; actives 58% (n = 780); in the data active = IC50 below about 20 µM
MPTP counter DR = fluorescent counter-screen in isolated mitochondria, dose response, counter-screen for MPTP inhibitor project, biochemical, fluorescence, uHTS hits; shares compounds with MPTP block; isolated mitochondria counterscreen, fluorescence read-out; IC50, µM; actives 49% (n = 780); in the data active = IC50 below about 80 µM
The depositor's hits bear a star; i = inactive; x = not tested or not shown.

SMILES	ATG4B inhibitor	MPTP block	MT1-MMP act inh	SKN-1 inh	Rh123 counter	others
Clc1ccc(CNCCC2=CCCCC2)cc1	-2	70*	6	-1	-7	MPTP abs DR=13*;MPTP counter DR=>80
CCC1CCCCN1S(=O)(=O)c1ccc(NC(=O)c2ccncc2)cc1 (stereo unspecified)	-14	75*	5	18	89*
COc1ccc(C2CC(=O)N(C)c3ccccc3S2)cc1 (stereo unspecified)	-1	2	3	11	x
Clc1ccc(/C=C/c2nc3ccccc3[nH]2)cc1	-1	80*	13	2	85*
CCC(C)NCC(=O)Nc1ccc(-c2nc3cc(NC(=O)CNC(C)CC)ccc3o2)cc1 (stereo unspecified)	-5	74*	12	-23	-5	MPTP abs DR=16*;MPTP counter DR=36*
O=C(NCc1cccc(Cl)c1)c1cc(COc2ccc3ncccc3c2)on1	19	105*	-15	6	92*
CC(=O)Nc1ccc(NC(=O)c2cc(-c3cc(F)ccc3OCC3CCCO3)n[nH]2)cc1 (stereo unspecified)	x	1	0	-2	x
Nc1nnc(CC(=O)N/N=C/c2cc([N+](=O)[O-])cc(Br)c2O)s1	17	53*	6	-13	-12
COc1ccc(Cc2c(-c3ccc(Cl)cc3)nc3c(C)cc(Br)cn23)c(C)c1	x	0	-4	25	x
Cc1nnc(NC(=O)CSc2nc3c(c(=O)n(C)c(=O)n3C)n2C(C)C)s1	1	0	1	-3	x
COc1cccc(N=Nc2c(=O)[nH]n3c(C)cc(C)nc23)c1	-1	-3	22	16	x
COc1ccc(C=NNc2ccc([N+](=O)[O-])cc2S(=O)(=O)Nc2ccccc2C(=O)O)cc1OC	24	60*	2	7	37*
O=C(COC(=O)c1cc(S(=O)(=O)Nc2ccccc2Cl)ccc1O)Nc1ccc(F)c(F)c1F	-1	68*	-1	-5	85*
Cc1ccccc1NC(=S)NC(NC(=O)COc1ccccc1)C(Cl)(Cl)Cl (stereo unspecified)	6	80*	0	-10	83*
NC(=O)c1nnn(Cc2cc(Cl)c(C(=O)c3ccc(Cl)cc3)c(Cl)c2)c1N	x	73*	14	-2	91*
Cc1cc(OCc2nc(-c3cccs3)no2)cc(C)c1Cl	6	2	-2	-1	x
CC(C)NC(=O)COc1ccccc1C#N	-4	1	0	-3	x
Cc1ccc(C)c2[nH]c(=O)c(CCNC(=O)C(C)(C)C)cc12	-1	2	2	13	x
Fc1ccc(NC(=S)NCCc2ccc(Cl)cc2)cc1	-1	89*	7	6	90*
Cn1nc(C(=O)Nc2cccc(Cl)c2)cc1C(=O)Nc1cccc(Cl)c1	-3	57*	-5	26	84*
Oc1c(Br)cc(C2N=C(c3ccccc3Cl)NO2)cc1Br (stereo unspecified)	7	3	6	12	x
O=S(=O)(NCc1ccncc1)c1ccc(F)c(F)c1	x	3	-5	-1	x
Cc1ccccc1C(=O)NNC(=S)Nc1cccc(C(F)(F)F)c1	5	24	3	10	x
N#C/C(=N\Nc1ccc([N+](=O)[O-])cc1)C(N)=S	6	86*	49	39*	62*
CC(=O)c1ccc(NC(=O)c2ccc(-n3cnnn3)cc2)cc1	4	0	0	-9	x
COc1ccc(Cl)c2sc(N(CCN(C)C)C(=O)c3ccc4c(c3)OCCO4)nc12	-12	74*	-1	-17	-13	MPTP abs DR=i;MPTP counter DR=50*
CCC(CC)NC(=O)Nc1ccc(F)c(Cl)c1	2	71*	4	-16	84*
CCN(CC)CCN1C(=O)C(=O)/C(=C(/O)c2ccc(S(=O)(=O)N3CCOCC3)cc2)C1c1ccc(C(C)(C)C)cc1 (stereo unspecified)	-5	-1	-1	2	x
